Results taken from ChEMBL document CHEMBL3046353, “Synthesis and fungicidal activity of some 5-membered heterocyclic derivatives containing benzimidazoles” (1993).
Active and inactive are the calls of the source.

Legend:
Oryza sativa [1] = assay: Herbicidal activity against Oryza sativa (rice) under paddy conditions; assay type: functional, organism-based
Musca domestica = assay: Insecticidal activity against Musca domestica (house fly); assay type: functional, organism-based
Convolvulaceae [2] = assay: Pre-emergence herbicidal activity against Convolvulaceae (morning glory family); assay type: functional, organism-based
Avena sativa [3] = assay: Herbicidal activity against Avena sativa under paddy conditions; assay type: functional, organism-based
Echinochloa crus-galli [4] = assay: Pre-emergence herbicidal activity against Echinochloa crus-galli (barnyard grass); assay type: functional, organism-based
Schoenoplectus acutus [5] = assay: Herbicidal activity against Schoenoplectus acutus (hardstem bulrush) under paddy conditions; assay type: functional, organism-based
Oryza sativa [6] = assay: Pre-emergence herbicidal activity against Oryza sativa (rice); assay type: functional, organism-based
Convolvulaceae [7] = assay: Post-emergence herbicidal activity against Convolvulaceae (morning glory family); assay type: functional, organism-based
Avena sativa [8] = assay: Pre-emergence herbicidal activity against Avena sativa; assay type: functional, organism-based
Schoenoplectus acutus [9] = assay: Pre-emergence herbicidal activity against Schoenoplectus acutus (hardstem bulrush); assay type: functional, organism-based
Sagittaria latifolia [10] = assay: Pre-emergence herbicidal activity against Sagittaria latifolia (broadleaf arrowhead); assay type: functional, organism-based
Culex pipiens pallens = assay: Insecticidal activity against Culex pipiens pallens (mosquito) at 3 to 5 ppm; assay type: functional, organism-based
Sagittaria latifolia [11] = assay: Herbicidal activity against Sagittaria latifolia (broadleaf arrowhead) under paddy conditions; assay type: functional, organism-based
Abutilon theophrasti [12] = assay: Pre-emergence herbicidal activity against Abutilon theophrasti (velvetleaf); assay type: functional, organism-based
Sagittaria latifolia [13] = assay: Post-emergence herbicidal activity against Sagittaria latifolia (broadleaf arrowhead); assay type: functional, organism-based
Echinochloa crus-galli [14] = assay: Post-emergence herbicidal activity against Echinochloa crus-galli (barnyard grass); assay type: functional, organism-based
Convolvulaceae [15] = assay: Herbicidal activity against Convolvulaceae (morning glory family) under paddy conditions; assay type: functional, organism-based
Abutilon theophrasti [16] = assay: Post-emergence herbicidal activity against Abutilon theophrasti (velvetleaf); assay type: functional, organism-based
Spodoptera litura = assay: Insecticidal activity against Spodoptera litura; assay type: functional, organism-based
Oryza sativa [17] = assay: Post-emergence herbicidal activity against Oryza sativa (rice); assay type: functional, organism-based
Rhizoctonia solani = assay: Fungicidal activity against Rhizoctonia solani at 500 ppm after 7 days by poisoned food technique; assay type: functional; conditions: 168 h, read-out: GI
How it was run: (§1)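 Cultures kept on potato dextrose agar. Each compound, dissolved in acetone, was added to potato dextrose agar at a final 500 ppm (w/v) (poisoned food technique). A disc cut from the periphery of a seven-day-old culture was inoculated onto each set. Control sets held potato dextrose agar only. The read-out is percentage inhibition of fungal growth relative to control.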

Avena sativa [18] = assay: Post-emergence herbicidal activity against Avena sativa; assay type: functional, organism-based
Helminthosporium = assay: Fungicidal activity against Helminthosporium oryzae at 500 ppm after 7 days by poisoned food technique; assay type: functional; conditions: 168 h, read-out: GI; how it was run: as §1
Echinochloa crus-galli [19] = assay: Herbicidal activity against Echinochloa crus-galli (barnyard grass) under paddy conditions; assay type: functional, organism-based
Schoenoplectus acutus [20] = assay: Post-emergence herbicidal activity against Schoenoplectus acutus (hardstem bulrush); assay type: functional, organism-based
Tetranychus cinnabarinus = assay: Insecticidal activity against Tetranychus cinnabarinus (carmine spider mite); assay type: functional, organism-based

Clc1ccccc1-c1nnc(SCc2nc3ccccc3[nH]2)o1
active: Activity (Culex pipiens pallens)
inactive: Activity (Oryza sativa [1]) | Activity (Musca domestica) | Activity (Convolvulaceae [2]) | Activity (Avena sativa [3]) | Activity (Echinochloa crus-galli [4]) | Activity (Schoenoplectus acutus [5]) | Activity (Oryza sativa [6]) | Activity (Convolvulaceae [7]) | Activity (Avena sativa [8]) | Activity (Schoenoplectus acutus [9]) | Activity (Sagittaria latifolia [10]) | Activity (Sagittaria latifolia [11]) | Activity (Abutilon theophrasti [12]) | Activity (Sagittaria latifolia [13]) | Activity (Echinochloa crus-galli [14]) | Activity (Convolvulaceae [15]) | Activity (Abutilon theophrasti [16]) | Activity (Spodoptera litura) | Activity (Oryza sativa [17]) | Activity (Avena sativa [18]) | Activity (Echinochloa crus-galli [19]) | Activity (Schoenoplectus acutus [20]) | Activity (Tetranychus cinnabarinus)
56.2%: inhibition of growth at 500 ppm (Rhizoctonia solani)
75%: inhibition of growth at 500 ppm (Helminthosporium)

c1ccc(-c2nnc(SCc3nc4ccccc4[nH]3)s2)cc1
inactive: Activity (Oryza sativa [1]) | Activity (Musca domestica) | Activity (Convolvulaceae [2]) | Activity (Avena sativa [3]) | Activity (Echinochloa crus-galli [4]) | Activity (Schoenoplectus acutus [5]) | Activity (Oryza sativa [6]) | Activity (Convolvulaceae [7]) | Activity (Avena sativa [8]) | Activity (Schoenoplectus acutus [9]) | Activity (Sagittaria latifolia [10]) | Activity (Sagittaria latifolia [11]) | Activity (Abutilon theophrasti [12]) | Activity (Sagittaria latifolia [13]) | Activity (Echinochloa crus-galli [14]) | Activity (Convolvulaceae [15]) | Activity (Abutilon theophrasti [16]) | Activity (Spodoptera litura) | Activity (Oryza sativa [17]) | Activity (Avena sativa [18]) | Activity (Echinochloa crus-galli [19]) | Activity (Schoenoplectus acutus [20]) | Activity (Tetranychus cinnabarinus)
69.8%: inhibition of growth at 500 ppm (Rhizoctonia solani)
74.3%: inhibition of growth at 500 ppm (Helminthosporium)
active: Activity (Culex pipiens pallens)

c1ccc2[nH]c(CSc3nnc(-c4ccncc4)s3)nc2c1
inactive: Activity (Oryza sativa [1]) | Activity (Musca domestica) | Activity (Convolvulaceae [2]) | Activity (Avena sativa [3]) | Activity (Echinochloa crus-galli [4]) | Activity (Schoenoplectus acutus [5]) | Activity (Oryza sativa [6]) | Activity (Convolvulaceae [7]) | Activity (Avena sativa [8]) | Activity (Schoenoplectus acutus [9]) | Activity (Sagittaria latifolia [10]) | Activity (Sagittaria latifolia [11]) | Activity (Abutilon theophrasti [12]) | Activity (Sagittaria latifolia [13]) | Activity (Echinochloa crus-galli [14]) | Activity (Convolvulaceae [15]) | Activity (Abutilon theophrasti [16]) | Activity (Spodoptera litura) | Activity (Oryza sativa [17]) | Activity (Avena sativa [18]) | Activity (Echinochloa crus-galli [19]) | Activity (Schoenoplectus acutus [20]) | Activity (Tetranychus cinnabarinus)
21.3%: inhibition of growth at 500 ppm (Rhizoctonia solani)
active: Activity (Culex pipiens pallens)
54.5%: inhibition of growth at 500 ppm (Helminthosporium)
